Each structure is given as a SMILES string.

Series [1] has as its target Melanin-concentrating hormone receptor 1 (Rattus norvegicus, UniProt P97639). Briefly: Displacement of [125I]MCH from rat MCHR1 expressed in CHO cells after 60 mins by liquid scintillation counting. The series is classed as cell-based. In a few lines: (§1)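 Membrane homogenates from CHO cells stably expressing human or rat MCHR1 in 25 mM Tris-HCl pH 7.5 with EDTA, BSA and protease inhibitors. Membrane protein 2 μg/mL (human) or 4 μg/mL (rat). Nonspecific binding defined with 0.3 μM MCH(1–19). Filter radioactivity counted. IC50 from one experiment in duplicate.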
Background: Displacement assays read how much labelled ligand stays bound in the presence of the test substance.

Series [2] concerns the target T1, Melanin-concentrating hormone receptor 1 (Homo sapiens, UniProt Q99705). Briefly: Displacement of [125I]MCH from human MCHR1 expressed in CHO cells after 60 mins by liquid scintillation counting. The series is classed as cell-based. In a few lines:
as §1

A short description of series [3]: Lipophilicity, log D of the compound at pH 7.4. The series is classed as physicochemical. The conditions noted are these: buffer.
The target in series [4] is Voltage-gated inwardly rectifying potassium channel KCNH2 (Homo sapiens, UniProt Q12809). Briefly: Inhibition of human ERG expressed in HMZ/CHO.8B4 cells assessed as inhibition of Rb+ efflux at 30 uM after 30 mins by flame atomic absorption spectrometer analysis relative to astemizole. To be noted: 0.5 h. The class given is cell-based. In outline: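 HMZ/CHO.8B4 cells stably expressing hERG, 4 × 10⁴ cells/well, 24 h on collagen, Rb-loaded 3 h at 37 °C (5.4 mM RbCl, pH 7.4). Compound added for 30 min (n = 7), then 5 min stimulation with 50 mM KCl. Supernatant and lysate Rb⁺ read by flame atomic absorption. Fractional efflux normalized to background and maximum; astemizole as 0, vehicle as 1.0.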
Sequence of Voltage-gated inwardly rectifying potassium channel KCNH2 (Q12809 whole entry): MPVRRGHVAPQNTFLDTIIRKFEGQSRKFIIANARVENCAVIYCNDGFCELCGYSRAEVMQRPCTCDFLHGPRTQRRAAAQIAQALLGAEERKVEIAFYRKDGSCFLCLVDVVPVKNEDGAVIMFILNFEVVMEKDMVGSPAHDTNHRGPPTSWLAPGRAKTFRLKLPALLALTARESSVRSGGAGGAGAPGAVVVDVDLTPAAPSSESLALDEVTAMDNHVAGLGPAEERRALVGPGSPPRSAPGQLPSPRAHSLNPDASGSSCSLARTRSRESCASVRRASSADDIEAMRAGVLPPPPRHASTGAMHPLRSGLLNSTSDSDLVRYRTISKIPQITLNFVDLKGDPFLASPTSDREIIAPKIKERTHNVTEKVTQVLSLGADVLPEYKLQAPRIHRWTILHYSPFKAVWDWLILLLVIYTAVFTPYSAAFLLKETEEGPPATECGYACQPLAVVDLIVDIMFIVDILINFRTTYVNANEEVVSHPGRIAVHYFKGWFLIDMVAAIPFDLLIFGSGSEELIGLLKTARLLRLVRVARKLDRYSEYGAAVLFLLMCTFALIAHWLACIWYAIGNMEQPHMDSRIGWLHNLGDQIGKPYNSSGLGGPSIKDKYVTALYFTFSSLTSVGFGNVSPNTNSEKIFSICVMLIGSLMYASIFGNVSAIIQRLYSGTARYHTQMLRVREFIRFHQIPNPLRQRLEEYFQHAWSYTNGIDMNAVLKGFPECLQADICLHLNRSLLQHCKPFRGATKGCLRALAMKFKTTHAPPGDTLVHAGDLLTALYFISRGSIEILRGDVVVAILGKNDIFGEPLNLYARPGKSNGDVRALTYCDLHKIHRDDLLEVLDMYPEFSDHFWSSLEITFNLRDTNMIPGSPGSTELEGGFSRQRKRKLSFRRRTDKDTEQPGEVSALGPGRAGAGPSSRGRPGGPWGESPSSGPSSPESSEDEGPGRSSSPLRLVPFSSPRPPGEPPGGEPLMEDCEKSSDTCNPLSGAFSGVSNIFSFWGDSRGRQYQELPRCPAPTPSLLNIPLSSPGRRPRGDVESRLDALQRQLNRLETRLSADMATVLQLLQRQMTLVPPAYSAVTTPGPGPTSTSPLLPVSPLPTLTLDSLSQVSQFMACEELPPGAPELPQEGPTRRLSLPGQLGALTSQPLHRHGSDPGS

Series [5] has as its target hERG (KCNH2) (Homo sapiens, UniProt Q12809). Kind of series: Inhibition of human ERG expressed in HMZ/CHO.8B4 cells at 10 uM by patch clamp assay. To be noted: HMZ/CHO.8B4 cells expressing human ERG. The series is classed as cell-based. On the technique in general: In patch-clamp work, channel activity is measured electrically.
Series [6] addresses T1, Melanin-concentrating hormone receptor 1. Briefly: Antagonist activity at human MCHR1 expressed in CHO cells assessed as inhibition of MCH-stimulated arachidonic acid release after 45 mins by liquid scintillation counting. The class given is functional, cell-based.
A short description of series [7]: AUC (0 to 24 hrs) in Sprague-Dawley rat at 3 mg/kg, po. To be noted: plasma. Also on record: time < 24 hr, dose 3 mg/kg, route oral. The class given is ADME, organism-based. In a few lines:
(§2)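 Male Sprague-Dawley rats, 8 weeks old, given oral dose.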

The test system of series [8] is Rattus norvegicus. Briefly: Antiobesity activity in po dosed diet induced obese F344 rat model assessed as inhibition of food intake administered qd for 2 days. The class given is functional, organism-based. In outline: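 Male F344/Jcl rats, 32 weeks old, on high-fat diet from 5 weeks of age, housed singly on a 7:00–19:00 light cycle, habituated to oral water dosing, grouped by food intake and body weight (n = 6). Dosed orally at 1, 3, 5 or 10 mg/kg in 0.5% methylcellulose (2 mL/kg) at 5:00 p.m. on days 0 and 1. Cumulative intake on days 1 and 2 expressed as ratio to vehicle group; Williams test.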

Series [9] is described as follows: Volume of distribution at steady state in Sprague-Dawley rat at 1 mg/kg, iv. The series is classed as ADME, organism-based. Also on record: dose 1 mg/kg, route intravenous. The conditions noted are these: in vivo, read-out: Vdss. In a few lines: (§3)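 Male Sprague-Dawley rats, 8 weeks old, given intravenous dose.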
Series [10] in a line: Total clearance in Sprague-Dawley rat plasma at 1 mg/kg, iv. The series is classed as ADME, organism-based. Also on record: dose 1 mg/kg, route intravenous. In a few lines:
as §3

Series [11] in a line: Cmax in Sprague-Dawley rat plasma at 3 mg/kg, po. The class given is ADME, organism-based. Also on record: dose 3 mg/kg, route oral. In outline:
as §2

A short description of series [12]: Tmax in Sprague-Dawley rat at 3 mg/kg, po. Also on record: dose 3 mg/kg, route oral. The series is classed as ADME, organism-based. To be noted: in vivo. In a few lines:
as §2

Series [13] in a line: Bioavailability in Sprague-Dawley rat. To be noted: in vivo. The series is classed as ADME, organism-based.

T1 sequence (Q99705 whole entry): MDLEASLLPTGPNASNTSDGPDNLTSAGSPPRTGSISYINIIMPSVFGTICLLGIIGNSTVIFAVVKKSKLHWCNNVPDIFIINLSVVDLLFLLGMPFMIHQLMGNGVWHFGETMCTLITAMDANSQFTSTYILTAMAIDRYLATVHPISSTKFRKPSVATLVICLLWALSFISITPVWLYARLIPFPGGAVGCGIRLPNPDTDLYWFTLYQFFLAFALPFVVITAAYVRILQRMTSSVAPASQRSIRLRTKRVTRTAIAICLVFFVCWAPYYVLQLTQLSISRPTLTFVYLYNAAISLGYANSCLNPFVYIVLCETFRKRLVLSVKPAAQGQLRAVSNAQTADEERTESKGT
Sequence of hERG (KCNH2) (Q12809 whole entry): as the sequence (Q12809 whole entry) above
Sequence of Melanin-concentrating hormone receptor 1 (Rattus norvegicus, UniProt P97639) (P97639 whole entry): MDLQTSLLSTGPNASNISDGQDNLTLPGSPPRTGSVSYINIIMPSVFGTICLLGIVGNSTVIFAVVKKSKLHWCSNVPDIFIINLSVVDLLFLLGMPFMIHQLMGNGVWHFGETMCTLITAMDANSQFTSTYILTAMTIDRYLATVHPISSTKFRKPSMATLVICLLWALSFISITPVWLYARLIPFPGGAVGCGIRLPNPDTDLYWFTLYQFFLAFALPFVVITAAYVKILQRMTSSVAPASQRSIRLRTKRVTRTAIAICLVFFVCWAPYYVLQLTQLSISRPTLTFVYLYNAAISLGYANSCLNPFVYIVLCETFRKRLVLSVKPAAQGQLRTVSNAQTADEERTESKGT

For orientation: IC50 means the point on the concentration scale where inhibition reaches its midpoint. As to `Cc1c(NC(=O)c2ccc(OCC3CC3)cc2)ccc2cc(CN3CCCC3C)cnc12` (racemic), the IC50 in series [1] was 6.7 nM; in series [2], 2.5 nM.
The logD is the decadic logarithm of the distribution of all forms, ionised or not, between an organic phase and buffer at a given pH. High values mean a more lipophilic compound, low ones a more hydrophilic compound. The molecule `Cc1c(NC(=O)c2ccc(OCC(C)C)cc2)ccc2cc(CN3CCCC3)cnc12` returned a logD in [3] of 3.35. For the same molecule, the results for the IC50 in [1] and in series [2] were 6.7 nM and 4.4 nM, respectively. Moreover, the Ratio in series [4] came to 0.7.
Usually inhibition stands for the percentage by which the read-out fell short of the control. Molecule `Cc1c(NC(=O)c2ccc(-c3ccc(F)cc3)cc2)ccc2cc(CN3CCCC3)cnc12` registered a logD in [3] of 2.77. The IC50 in series [1] was 1 nM. The Ratio in series [4] is given as 0.17. Further, the inhibition at 10 µM in series [5] came to 93.8%.
The molecule `Cc1c(NC(=O)c2ccc(OCC3CC3)cc2)ccc2cc(C(C)NCC(C)(C)O)cnc12` (racemic) gave a logD in series [3] of 2.67. Besides, the IC50 in series [1] is 2.7 nM; in series [2], 1.5 nM; in series [6] it was 6.4 nM. Also, at 10 µM the inhibition in series [5] was 63.3%.
`Cc1c(NC(=O)c2ccc(OCC3CC3)cc2)ccc2cc(C(C)N3CCCC3)cnc12` (racemic) gave a logD in series [3] of 3. Further, the half-inhibitory concentration (IC50) in series [1] worked out at 4.2 nM; in series [2], 1.7 nM; in [6], 6.4 nM. Also, the Ratio in [4] came out at 1.02.
Regarding `Cc1c(NC(=O)c2ccc(OCC3CC3)cc2)ccc2cc(C(C)N3CC[C@H](O)C3)cnc12` (mixture of isomers), at 10 µM the inhibition in series [5] was 58.4%.
As to `Cc1c(NC(=O)c2ccc(OCC3CC3)cc2)ccc2cc(C(C)NCCO)cnc12` (racemic), at 10 µM the inhibition in series [5] was 84.8%.
In series [5], `CC(=O)NCCNC(C)c1cnc2c(C)c(NC(=O)c3ccc(OCC4CC4)cc3)ccc2c1` (racemic) came in with an inhibition at 10 µM of 29.3%.
Take `CC(=O)NCCN[C@@H](C)c1cnc2c(C)c(NC(=O)c3ccc(OCC4CC4)cc3)ccc2c1`: in series [5], the inhibition at 10 µM stood at 33.3%.
`Cc1c(NC(=O)c2ccc(OCC3CC3)cc2)ccc2cc([C@@H](C)N3CCCC3)cnc12`: the logD in [3] was determined as 2.99. Also, the IC50 in [1] was determined as 1.9 nM; in [2] it was 1.1 nM; in series [6], 2.9 nM. The Ratio in series [4] was found to be 1.11. In [5], this molecule gave an inhibition at 10 µM of 88.1%.
For the molecule `Cc1c(NC(=O)c2ccc(OCC3CC3)cc2)ccc2cc(CN3CCCC3)cnc12`, in series [3], the logD is 2.77. In addition, the IC50 in series [1] was found to be 1.6 nM; in [2], 1.8 nM; in series [6], 4.3 nM. Further, the Ratio in series [4] worked out at 0.9.
In series [3], `Cc1c(NC(=O)c2ccc(OCC3CC3)cc2)ccc2cc(C(C)N3CCCCCC3)cnc12` (racemic) showed a logD of 3.91. Also, the values for the IC50 in series [1], in series [2] and in series [6] were 5.6 nM, 2 nM and 3.4 nM, respectively. In addition, in series [4], the Ratio was 0.73.
As a reminder, the AUC(0-t) is the area under the concentration-time curve up to a stated or last time point. Low values mean low exposure, high ones high exposure. The term clearance denotes the volume of plasma or blood freed of the substance per unit of time. Read a low clearance as inefficient removal. As a reminder, the Cmax is the peak of the concentration-time curve. As a reminder, the Tmax is the time from dosing to the highest level. Usually bioavailability stands for dose-corrected exposure relative to a reference, in per cent. On to `CC(=O)NCCN[C@H](C)c1cnc2c(C)c(NC(=O)c3ccc(OCC4CC4)cc3)ccc2c1`, for which the AUC(0-t) at 24 h in [7] is 1940 ng·h/mL. Also, in series [8], the inhibition result was “Dose-dependent effect”. Besides, the Vd in series [9] was 1.21 L/kg. Besides, the clearance in series [10] was 11.5 mL/min/kg. This molecule returned a maximum concentration (Cmax) in series [11] of 274 ng/mL. Besides, the Tmax in [12] worked out at 4 h. Besides, testing at 10 µM in series [5] gave an inhibition of 33.2%. Also, the bioavailability in [13] came out at 43%.
The molecule `CCCCCC(=O)c1ccc(C(=O)Nc2ccc3cc(CN4CCCC4)cnc3c2C)cc1` displayed a logD in series [3] of 3.5. This molecule also yielded a half-maximal inhibitory concentration (IC50) in series [2] of 170 nM. In addition, the Ratio in [4] was determined as 0.48.
Take `Cc1c(NC(=O)c2ccc(OCC3CC3)cc2)ccc2cc([C@H](C)N3CCCC3)cnc12`: the pH-dependent lipophilicity (logD) in series [3] was determined as 2.99. Besides, the IC50 worked out at 8 nM in [1], 3.4 nM in [2] and 4 nM in series [6]. Moreover, the Ratio in series [4] turned out to be 0.85.

The record behind these values is ChEMBL document CHEMBL2057191, “Synthesis, structure-activity relationship, and pharmacological studies of novel melanin-concentrating hormone receptor 1 antagonists 3-aminomethylquinolines: reducing human ether-a-go-go-related gene (hERG) associated liabilities” (J Med Chem, 2012).
